From ChEMBL document CHEMBL1770105, “Discovery and evaluation of pyrazolo[1,5-a]pyrimidines as neuropeptide Y1 receptor antagonists” (Bioorg Med Chem Lett, 2011)
The source made the active and inactive calls. The calls are words filed in the database; no cut-off is given here.

Key:
[1] = target: T1, Neuropeptide Y receptor type 1 (Homo sapiens, UniProt P25929); experiment: Displacement of [125I]-PYY from human recombinant NPY Y1 receptor overexpressed in membrane of Sf9 cells
T1 sequence (P25929 whole entry): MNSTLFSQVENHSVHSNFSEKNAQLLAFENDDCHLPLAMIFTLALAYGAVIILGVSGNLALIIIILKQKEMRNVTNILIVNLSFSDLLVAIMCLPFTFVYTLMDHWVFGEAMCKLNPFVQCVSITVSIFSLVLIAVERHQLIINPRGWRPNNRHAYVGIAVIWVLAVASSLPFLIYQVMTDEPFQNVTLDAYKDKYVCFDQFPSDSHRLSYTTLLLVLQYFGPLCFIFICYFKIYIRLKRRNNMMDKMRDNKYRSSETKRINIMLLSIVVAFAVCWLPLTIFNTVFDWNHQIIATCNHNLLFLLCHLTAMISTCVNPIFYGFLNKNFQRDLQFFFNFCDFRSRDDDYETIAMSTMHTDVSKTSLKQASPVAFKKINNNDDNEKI
Summary of the method: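 Human Y1 receptor: 125I-PYY displacement on Sf9 membranes overexpressing recombinant hY1R. Ki values are single determinations run in triplicate.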

[2] = target: T1, Neuropeptide Y receptor type 1; experiment: Antagonist activity at NPY Y1 receptor in human SK-N-MC cells assessed as inhibition of NPY-induced calcium mobilization by FLIPR assay; assay type: functional, cell-based
Summary of the method: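 SK-N-MC neuroblastoma cells plated at 25,000/well 4 days ahead, loaded with Fluo-3 for 1 h in 5% CO2, washed and resuspended in assay buffer (5 mM KCl, 115 mM NaCl, 0.96 mM NaH2PO4, 1 mM MgSO4, 2 mM CaCl2, 5 mM D-glucose) containing test compound.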

[3] = Plasma clearance in Sprague-Dawley rat at 1 mg/kg, iv and 3 mg/kg, po; assay type: ADME, organism-based
Summary of the method: (§1)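 Overnight-fasted, jugular-vein-cannulated SD rats (water ad libitum) dosed by oral gavage (3 mg/kg in 0.5% methyl cellulose, 2 mL/kg, n = 2) or iv via the jugular vein (1.0 mg/kg in 50% PEG, 1 mL/kg, n = 2).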

[4] = Fraction unbound in Sprague-Dawley rat plasma at 1 mg/kg, iv and 3 mg/kg, po; assay type: ADME, organism-based
Rattus norvegicus [5] = experiment: Unbound plasma clearance in Sprague-Dawley rat 1 mg/kg, iv and 3 mg/kg, po; assay type: ADME, organism-based; conditions: in vivo
Rattus norvegicus [6] = experiment: Antihypertensive activity in Sprague-Dawley rat assessed as inhibition of NPY-induced increase in arterial pressure at 3 mg/kg, iv; assay type: functional; conditions: Artery
Summary of the method: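 Overnight-fasted SD rats anesthetized with inactin (100 mg/kg ip), tracheal and femoral arterial/venous cannulae, on a heated pad. Arterial pressure and heart rate recorded every 5 s. NPY given as iv bolus every 15 min. After the third NPY bolus, compound given iv at 3 mg/kg in saline (1 mL/kg), followed by three further NPY injections.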

[7] = Half life in Sprague-Dawley rat at 1 mg/kg, iv and 3 mg/kg, po; assay type: ADME, organism-based; conditions: in vivo; summary of the method: as §1
[8] = Oral bioavailability in Sprague-Dawley rat at 3 mg/kg; assay type: ADME, organism-based; conditions: in vivo; summary of the method: as §1
[9] = Ratio of fraction unbound drug level in brain to plasma in Sprague-Dawley rat; assay type: ADME, cell-free
Summary of the method: (§2)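 Brain-to-plasma ratios calculated from unbound fractions. Unbound fraction in brain homogenate and whole plasma of rats or mice measured by equilibrium dialysis.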

[10] = Ratio of fraction unbound drug level in brain to plasma in FVB mouse; assay type: ADME, cell-free; summary of the method: as §2
[11] = Ratio of fraction unbound drug level in brain to plasma in Mdr1a/1b knockout mouse to FVB mouse at 5 mg.kg, sc after 0.5 hrs; assay type: ADME, organism-based
Summary of the method: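 Brain and plasma levels measured in Mdr1a/1b knockout and wild-type FVB mice 0.5 h after a 5 mg/kg sc dose. Brain/plasma ratios calculated from unbound fractions, measured by equilibrium dialysis of brain homogenate and plasma. Result expressed as knockout B/P over FVB B/P.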

Rattus norvegicus [12] = experiment: Antiobesity activity in Sprague-Dawley rat assessed as reduction of NPY-induced food intake at 120 ug, icv after 4 hrs; assay type: functional, organism-based
Summary of the method: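 SD rats with icv cannulae, fed powdered chow ad libitum. Between 10 and 11 am in the light cycle, compound or propylene glycol vehicle co-infused icv with NPY in sterile water over 1 min. Food intake measured over the next 4 h. Crossover design, two treatments 2 days apart.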

Rattus norvegicus [13] = experiment: Antiobesity activity in overnight fasted Sprague-Dawley rat assessed as decrease in food intake at 40 mg/kg, po followed by food re-feeding after 2 hrs post compound dose measured upto 2 hrs post re-feeding relative to control; assay type: functional; set-up: scale not given: the % may be the effect or the level left
Summary of the method: (§3)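 SD rats housed singly with powdered chow and water, fasted overnight, then dosed po at 40 mg/kg or vehicle (0.5% methyl cellulose in water). Pre-weighed food returned 2 or 4 h post-dose. Intake recorded 2 and 4 h after food was restored, relative to vehicle controls.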

Rattus norvegicus [14] = experiment: Antiobesity activity in overnight fasted Sprague-Dawley rat assessed as decrease in food intake at 40 mg/kg, po followed by food re-feeding after 4 hrs post compound dose measured up to 2 to 4 hrs post re-feeding; assay type: functional, organism-based; set-up: dose 40 mg/kg; summary of the method: as §3
Rattus norvegicus [15] = experiment: Neurotoxicity in Sprague-Dawley rat assessed as change in locomotor activity at 40 mg/kg, po; assay type: toxicity, organism-based; set-up: dose 40 mg/kg, route oral; conditions: in vivo
Rattus norvegicus [16] = experiment: Antiobesity activity in Wistar rat assessed as decrease in nocturnal food intake at 40 mg/kg, po measured every 10 mins for 18 hrs post-dose; assay type: functional, organism-based; set-up: dose 40 mg/kg
Summary of the method: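 Wistar rats acclimated to a continuous food-intake monitoring system. Dosed po at 40 mg/kg or vehicle 30 min before the dark cycle. Intake logged every 10 min for 18 h post-dose. Compared with time-matched vehicle by two-tailed unpaired t-test.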

Rattus norvegicus [17] = experiment: Neurotoxicity in Wistar rat assessed as change in locomotor activity at 40 mg/kg, po; assay type: toxicity, organism-based; set-up: dose 40 mg/kg, route oral; conditions: in vivo
Plasma = experiment: Unbound plasma concentration in Sprague-Dawley rat at 40 mg/kg, po after 2 hrs; assay type: ADME, organism-based; set-up: dose 40 mg/kg, route oral; conditions: in vivo
[18] = target: T2, Neuropeptide Y receptor type 2 (Homo sapiens, UniProt P49146); experiment: Binding affinity to human NPY Y2 receptor
T2 sequence (P49146 whole entry): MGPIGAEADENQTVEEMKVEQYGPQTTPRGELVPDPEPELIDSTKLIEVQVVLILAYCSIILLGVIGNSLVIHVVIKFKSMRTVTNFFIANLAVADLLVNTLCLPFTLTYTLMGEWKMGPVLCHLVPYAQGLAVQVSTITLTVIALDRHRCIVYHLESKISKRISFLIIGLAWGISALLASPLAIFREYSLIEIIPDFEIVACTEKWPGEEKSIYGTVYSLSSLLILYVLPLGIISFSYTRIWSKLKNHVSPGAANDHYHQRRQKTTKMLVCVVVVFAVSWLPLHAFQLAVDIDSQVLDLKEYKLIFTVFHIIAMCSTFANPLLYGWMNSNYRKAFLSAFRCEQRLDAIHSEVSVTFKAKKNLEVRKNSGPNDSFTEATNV

[19] = target: T3, Neuropeptide Y receptor type 5 (Homo sapiens, UniProt Q15761); experiment: Binding affinity to human NPY Y5 receptor
T3 sequence (Q15761 whole entry): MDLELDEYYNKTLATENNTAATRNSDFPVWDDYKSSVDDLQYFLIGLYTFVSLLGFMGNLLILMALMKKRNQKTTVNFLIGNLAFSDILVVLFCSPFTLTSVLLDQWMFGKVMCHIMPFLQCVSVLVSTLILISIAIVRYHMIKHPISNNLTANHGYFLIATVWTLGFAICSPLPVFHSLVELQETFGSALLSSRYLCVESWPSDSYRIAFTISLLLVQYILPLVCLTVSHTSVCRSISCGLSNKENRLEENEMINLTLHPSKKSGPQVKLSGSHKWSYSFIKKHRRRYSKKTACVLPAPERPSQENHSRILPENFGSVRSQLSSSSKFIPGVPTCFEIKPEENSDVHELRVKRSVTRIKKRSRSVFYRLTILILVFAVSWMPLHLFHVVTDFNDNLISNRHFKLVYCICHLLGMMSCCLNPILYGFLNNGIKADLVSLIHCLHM

[20] = target: T4, Corticotropin-releasing factor receptor 1 (Homo sapiens) (UniProt P34998); experiment: Binding affinity to CRHR at 10 uM
T4 sequence (whole entry): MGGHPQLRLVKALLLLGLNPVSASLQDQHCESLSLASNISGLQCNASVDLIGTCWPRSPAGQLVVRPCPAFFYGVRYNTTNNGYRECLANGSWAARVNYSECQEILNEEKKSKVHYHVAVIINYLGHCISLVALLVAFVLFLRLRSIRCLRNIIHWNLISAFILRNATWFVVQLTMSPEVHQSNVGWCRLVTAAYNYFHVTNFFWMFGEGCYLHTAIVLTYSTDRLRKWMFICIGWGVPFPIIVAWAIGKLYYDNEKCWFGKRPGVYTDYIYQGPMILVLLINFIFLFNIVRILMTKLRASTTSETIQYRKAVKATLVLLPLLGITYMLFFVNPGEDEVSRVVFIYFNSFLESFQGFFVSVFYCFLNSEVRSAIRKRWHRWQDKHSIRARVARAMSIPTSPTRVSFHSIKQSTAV

Rattus norvegicus [21] = experiment: Antiobesity activity in overnight fasted Sprague-Dawley rat assessed as decrease in food intake at 40 mg/kg, po followed by food re-feeding after 2 hrs post compound dose measured up to 4 hrs post re-feeding relative to control; assay type: functional; set-up: scale not given: the % may be the effect or the level left; summary of the method: as §3
[22] = Drug level in Sprague-Dawley rat cerebral spinal fluid at 40 mg/kg, po after 2 hrs; assay type: ADME, organism-based; set-up: dose 40 mg/kg, route oral; conditions: cerebrospinal fluid, read-out: Drug uptake
Summary of the method: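 Rats dosed 40 mg/kg po were anesthetized with metofane at 2 h post-dose (n = 2). CSF drawn from the cisterna magna with a 26-gauge needle.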

[23] = Drug level in Sprague-Dawley rat brain interstitial fluid at 40 mg/kg, po after 2 hrs; assay type: ADME, organism-based; set-up: dose 40 mg/kg, route oral; conditions: read-out: Drug uptake
Summary of the method: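 Rats dosed 40 mg/kg po. Interstitial fluid collected at 2 h from the paraventricular nucleus with microdialysis probes.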

[24] = target: T5, Neuropeptide Y receptor type 1 (Rattus norvegicus, UniProt P21555); experiment: Displacement of [125I]PYY from rat recombinant NPY Y1 receptor overexpressed in membrane of Sf9 cells
T5 sequence (P21555 whole entry): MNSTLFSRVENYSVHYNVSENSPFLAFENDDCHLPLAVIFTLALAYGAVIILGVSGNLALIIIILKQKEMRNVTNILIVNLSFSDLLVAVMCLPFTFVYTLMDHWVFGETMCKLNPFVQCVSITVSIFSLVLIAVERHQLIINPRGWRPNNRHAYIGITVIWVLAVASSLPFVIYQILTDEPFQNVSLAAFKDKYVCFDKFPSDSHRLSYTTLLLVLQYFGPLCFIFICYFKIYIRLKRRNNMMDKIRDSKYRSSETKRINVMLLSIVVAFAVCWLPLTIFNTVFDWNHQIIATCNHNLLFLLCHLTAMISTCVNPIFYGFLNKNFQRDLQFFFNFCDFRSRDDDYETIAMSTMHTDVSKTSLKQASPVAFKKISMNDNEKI

[25] = Selectivity ratio of NPY Y1 receptor over CRHR
[26] = target: T6, Corticotropin-releasing factor receptor 1 (Homo sapiens, UniProt P34998); experiment: Binding affinity to CRHR
T6 sequence (P34998 whole entry): T4 sequence (whole entry)

Cc1cc(NCCNC2CCCC2)n2nc(C)c(-c3c(Cl)cccc3Cl)c2n1
Ki [1]: 38 nM

COc1cc(Cl)c(-c2c(C)nn3c(NCCNC4CCOCC4)cc(C)nc23)c(Cl)c1
Ki [1]: 1 nM | IC50 [2]: 7 nM | clearance [3]: 45 mL/min/kg | fraction unbound [4]: 0.059 | CL (Rattus norvegicus [5]): 763 mL/min/kg | inhibition in vivo at 3 mg/kg (Rattus norvegicus [6]): 92% | half-life [7]: 1.2 h | bioavailability [8]: 13% | BPR [9]: 0.13 | BPR [10]: 0.1 | Knockout-to-FVB ratio of unbound brain/plasma ratio [11]: 9 | Activity (Rattus norvegicus [12]): Active | Activity (Rattus norvegicus [13]): 12% | Activity (Rattus norvegicus [14]): inactive | Activity (Rattus norvegicus [15]): Non-toxic | Activity (Rattus norvegicus [16]): Active | Activity (Rattus norvegicus [17]): Non-toxic | Cp (Plasma): 95 nM | IC50 [18]: > 10000 nM | IC50 [19]: > 10000 nM | inhibition [20]: < 50% | Activity (Rattus norvegicus [21]): 12% | concentration at 2 h [22]: 26 nM | concentration at 2 h [23]: 17 nM | Ki [24]: 3.5 nM

Cc1cc(C)c(-c2c(C)nn3c(NCCNC4CCCC4)cc(C)nc23)c(C)c1
Ki [1]: 21 nM

COc1cc(Cl)c(-c2c(C)nn3c(NCCNC4CCCCC4F)cc(C)nc23)c(Cl)c1 (mixture of isomers)
Ki [1]: 5 nM | Knockout-to-FVB ratio of unbound brain/plasma ratio [11]: 8

CCOc1cc(Cl)c(-c2c(C)nn3c(NCCNC4CCOCC4)cc(C)nc23)c(Cl)c1
Ki [1]: 3 nM | IC50 [2]: 15 nM | clearance [3]: 28 mL/min/kg | fraction unbound [4]: 0.029 | CL (Rattus norvegicus [5]): 996 mL/min/kg | inhibition in vivo at 3 mg/kg (Rattus norvegicus [6]): 47%

COc1cc(Cl)c(-c2c(C)nn3c(NCC(C)(C)NC4CCOCC4)cc(C)nc23)c(Cl)c1
Ki [1]: 141 nM | Knockout-to-FVB ratio of unbound brain/plasma ratio [11]: 4

CCN(CCN)c1nc(C)nc2c1c1ccccc1n2-c1c(C)cc(C)cc1C
Ratio [25]: 29 | Ki [26]: 4470 nM
